Source: PubChem BioAssay
An excerpt weighted towards active compounds, which were near 2.5% of everything screened.
Beta2AR agonist – activates human beta-2 adrenergic receptor causing internalization; P07550; Am2.2-beta2AR cells, FAP receptor internalization, flow cytometry; response, % (concentration not given with the values); hit rate 0.43% among 340,000;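 active = response above a set limit, near 3 SD of response in nonfluorescent compounds, cut at about 42% in these data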
Target sequence (P07550 whole entry, looked up): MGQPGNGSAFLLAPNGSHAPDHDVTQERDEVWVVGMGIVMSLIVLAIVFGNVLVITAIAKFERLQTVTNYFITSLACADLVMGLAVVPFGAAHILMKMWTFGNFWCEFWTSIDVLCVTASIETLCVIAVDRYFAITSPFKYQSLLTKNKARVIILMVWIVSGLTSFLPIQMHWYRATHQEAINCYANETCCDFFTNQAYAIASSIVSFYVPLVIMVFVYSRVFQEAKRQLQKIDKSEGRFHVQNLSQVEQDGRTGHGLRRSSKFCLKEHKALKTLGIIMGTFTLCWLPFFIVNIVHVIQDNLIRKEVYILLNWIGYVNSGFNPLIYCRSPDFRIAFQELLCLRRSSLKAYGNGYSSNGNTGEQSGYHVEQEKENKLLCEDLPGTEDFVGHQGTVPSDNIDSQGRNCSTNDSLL
NadD block – blocks S. aureus nicotinate mononucleotide adenylyltransferase; purified NadD enzyme, colorimetric absorbance read-out; inhibition, % at 20 µM; hit rate 0.78% among 360,000; AID 602399; in the data active = inhibition above about 26%
SENP1 FRET inh – SENP1 (human) catalytic domain inhibition; Q9P0U3; recombinant SENP1 catalytic domain, CyPet-SUMO1-YPet FRET cleavage; inhibition, % at 10 µM; hit rate 0.21% among 360,000; AID 624204;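 active = inhibition at least 30% at 10 µM, raw YFP signal under a set limit, fluorescence ratio 0.5 to 1.5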
Target sequence (Q9P0U3 419-644 limits assumed): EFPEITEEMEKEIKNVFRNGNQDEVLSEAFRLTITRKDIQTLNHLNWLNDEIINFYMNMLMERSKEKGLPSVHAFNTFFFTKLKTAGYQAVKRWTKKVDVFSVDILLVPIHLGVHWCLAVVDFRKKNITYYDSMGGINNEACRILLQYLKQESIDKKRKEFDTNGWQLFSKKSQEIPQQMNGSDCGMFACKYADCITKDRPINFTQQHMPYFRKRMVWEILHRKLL
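Assay system: hSENP1 catalytic domain, recombinant. Amount: SENP1 enzyme, 20 pM final. Schedule: 50 min reaction, RT, dark. Technique: FRET, CFP and YFP emission. Control set: no-enzyme wells low, DMSO-plus-enzyme wells high control.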
ABHD5 PLIN5 PPI – blocks binding of human ABHD5 to perilipin-5; Q00G26+Q8WTS1; Split G. princeps luciferase complementation, luminescence, 4 h; inhibition, % at 4 µM; hit rate 0.78% among 360,000; AID 602281;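 active = inhibition above the mean inhibition across every tested compound plus 3 SD, cut at about 22% in these data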
GRK2 aptamer HTS – inhibitors of human GRK2 displacing RNA aptamer | P25098 | bead flow cytometry, FAM-aptamer displacement from GRK2 | inhibition of aptamer binding, % at 10 µM | hit rate 0.59% among 330,000 | AID 488847;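 active = inhibition of aptamer binding above 40%, roughly 3 SD of noise, on plates passing a quality check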;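 note: median bead fluorescence of bound FAM aptamer so fluorescent compounds give negative values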
ABHD5-PLIN5 conf – ABHD5-PLIN5 interaction inhibition, confirmed. shares compounds with ABHD5 PLIN5 PPI. biochemical ABHD5-PLIN5 interaction, luminescence. inhibition, % at 4 µM. hit rate 67% among 2,200. AID 651612; in the data active = inhibition above about 23%
HNF4 counter – active in HNF4 split-luciferase counter-screen for ABHD5-PLIN5 inhibitors; shares compounds with ABHD5 PLIN5 PPI; inhibition, % at 4 µM; HNF4 dimerization, luminescence, biochemical; hit rate 77% among 2,200;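 active = mean inhibition across replicate wells exceeding the computed hit threshold, cut at about 13% in these data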;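 note: light from luciferase halves that rejoin when HNF4 fusion proteins dimerize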
Each line names hits and unclear results; the compound was inactive in the other large screens (follow-up assays come after a bar, where shown).

CNC[C@@H]1Oc2cc(Br)ccc2S(=O)(=O)N([C@@H](C)CO)C[C@H]1C	none (no result: Beta2AR agonist, GRK2 aptamer HTS)
CCOC(=O)c1c(-c2ccco2)csc1NC(=O)COC(=O)c1cnccn1	ABHD5 PLIN5 PPI 24.7 | ABHD5-PLIN5 conf inactive | HNF4 counter 15.5
CCOC(=O)C(=Cc1ccc(-n2ccnc2)cc1)C(=O)OCC	ABHD5 PLIN5 PPI 63 | ABHD5-PLIN5 conf 88 | HNF4 counter 96
CC1(c2ccc3c(c2)OCCO3)NC(=O)N(CC(=O)Nc2ccccc2F)C1=O (stereo not drawn)	none (no result: GRK2 aptamer HTS)
Cc1c(C(=O)Nc2c3c(nn2C(C)(C)C)CS(=O)(=O)C3)cccc1[N+](=O)[O-]	none
CCOC(=O)c1c(NC(=O)COC(=O)CC(NC(C)=O)c2ccccc2)sc(C(=O)NC)c1C (stereo not drawn)	none
O=C(/C=C/c1ccccc1)/C=C/c1ccccc1	ABHD5 PLIN5 PPI 73.9 | ABHD5-PLIN5 conf 98.9 | HNF4 counter 91.8
COc1cccc(NS(=O)(=O)c2ccc3c(c2)C2C=CCC2C(c2ccc(C(=O)O)cc2)N3)c1 (stereo not drawn)	none
COc1cc(/C=C/c2cccc[n+]2C)ccc1OCC(=O)Nc1cccc(Cl)c1	none
CC(=O)Oc1ccccc1/C=C/c1nc2ccccc2c(=O)o1	none
CCN1CCCc2cc(CN(CCN3CCOCC3)C(=S)Nc3cc(F)cc(F)c3)ccc21	none
Cc1ccc(C)c(OCC(=O)N(Cc2ccccc2)c2c(N)n(Cc3ccccc3)c(=O)[nH]c2=O)c1	none (no result: GRK2 aptamer HTS)
COCCn1c(SCC(=O)Nc2cc(C)cc(C)c2)nnc1C(C)C	none
Cc1nn(CC(=O)Nc2ccccn2)c(C)c1[N+](=O)[O-]	ABHD5 PLIN5 PPI 73 | ABHD5-PLIN5 conf inactive | HNF4 counter inactive
C=C1C(=O)CC2=C1[C@](Cc1ccc(F)cc1)(C(=O)OC)N(C(=O)c1ccccc1)C2	none (no result: Beta2AR agonist, GRK2 aptamer HTS)
CCCCn1c(N)c(N(CC(C)C)C(=O)CSc2nn(-c3ccc(F)cc3)c(=S)s2)c(=O)[nH]c1=O	none (no result: GRK2 aptamer HTS)
CCCn1nc2cc(C(=O)N(CC)c3ccc(OC)cc3)ccc2c1OCC	ABHD5 PLIN5 PPI 71 (no result: GRK2 aptamer HTS) | ABHD5-PLIN5 conf inactive | HNF4 counter inactive
O=C(C1CC(c2cccc(Br)c2)=NO1)N1CCc2ccccc2C1 (stereo not drawn)	none
CCn1c2ccccc2c2cc(NC(=O)CSc3nnc(C4CC4)n3Cc3ccco3)ccc21	NadD block 31.7, ABHD5 PLIN5 PPI 30.9 | ABHD5-PLIN5 conf inactive | HNF4 counter 24.6
Fc1cccc(Cc2c(-c3ccco3)nc3c(Cl)cc(C(F)(F)F)cn23)c1	ABHD5 PLIN5 PPI 53 (no result: Beta2AR agonist, GRK2 aptamer HTS) | ABHD5-PLIN5 conf 70 | HNF4 counter 83
Cc1c(C(=O)N2CCCCC2)c(S(=O)(=O)N2CCN(c3ccccc3F)CC2)c(C)n1C	none
CC(C)COc1ccc(-c2nn(-c3ccccc3)cc2/C=C2/SC(=S)N(CC(=O)O)C2=O)cc1	none
COCCOC(=O)c1c(C)nc(SCC(=O)Nc2ccc(OC)cc2)c(C#N)c1-c1ccco1	none
O=C(CNC(=O)c1ccccc1Cl)OC1CCOC1=O (stereo not drawn)	none
Oc1c(CN2CCCC(C(F)(F)F)C2)cc(Cl)c2ccccc12 (stereo not drawn)	ABHD5 PLIN5 PPI 24 | ABHD5-PLIN5 conf inactive | HNF4 counter inactive
CCOC(=O)C1=C(O)/C(=C/c2ccc(-c3ccccc3C(=O)O)o2)SC1=Nc1ccc(C)cc1	ABHD5 PLIN5 PPI 26.6 (no result: GRK2 aptamer HTS) | ABHD5-PLIN5 conf inactive | HNF4 counter inactive
CC(=O)CC1c2cc(F)ccc2C=C(c2ccsc2)N1c1ccc(C#CC2(O)CCCCC2)cc1 (stereo not drawn)	none (no result: Beta2AR agonist, GRK2 aptamer HTS)
Cc1ccc(-c2cc(C(=O)NCc3ccco3)c3ccccc3n2)s1	ABHD5 PLIN5 PPI 35 | ABHD5-PLIN5 conf inactive | HNF4 counter 16
COc1cc(/C=C/[N+](=O)[O-])ccc1OC(=O)/C=C/c1ccc(F)cc1	ABHD5 PLIN5 PPI 30 | ABHD5-PLIN5 conf 49 | HNF4 counter 73
CCN(CC)C(=O)CSC1=N/C(=C/c2ccco2)C(=O)N1c1ccc(OC)c(Cl)c1	none
Cc1ccc(C(=O)NCc2ccco2)cc1S(=O)(=O)N1CCCCC1	ABHD5 PLIN5 PPI 26 | ABHD5-PLIN5 conf inactive | HNF4 counter inactive
Cc1ccc(-c2nn(-c3ccccc3)cc2C2CC(c3ccccc3)=NN2C(=O)CCC(=O)O)cc1 (stereo not drawn)	none
COc1cccc(-n2nc(C#N)c(Cl)cc2=O)c1	Beta2AR agonist 84, ABHD5 PLIN5 PPI 29 (no result: GRK2 aptamer HTS) | ABHD5-PLIN5 conf 37 | HNF4 counter 41
CCCCCNC(=O)C(c1ccc(OC)cc1)n1c(=O)c(-c2ccco2)nc2ccccc21 (stereo not drawn)	ABHD5 PLIN5 PPI 70.9 (no result: Beta2AR agonist, NadD block, GRK2 aptamer HTS) | ABHD5-PLIN5 conf 96.2 | HNF4 counter 62.1
O=C(COC(=O)c1cc(S(=O)(=O)N2CCc3ccccc3C2)ccc1Cl)NCc1ccco1	ABHD5 PLIN5 PPI 28 | ABHD5-PLIN5 conf 45 | HNF4 counter 59
CC(=O)NC(c1ccc(F)c(F)c1)c1nc(-c2cccc(F)c2)cs1 (stereo not drawn)	none (no result: Beta2AR agonist, GRK2 aptamer HTS)
N#C/C(=C/c1ccc(N2CCCCC2)o1)C(=O)Nc1ccc2ccccc2c1	ABHD5 PLIN5 PPI 26.1 (no result: Beta2AR agonist, GRK2 aptamer HTS) | ABHD5-PLIN5 conf 37.0 | HNF4 counter 30.7
Cc1ccc(Cc2c(-c3ccco3)nc3c(C)cc(Br)cn23)cc1	ABHD5 PLIN5 PPI 64 (no result: Beta2AR agonist, GRK2 aptamer HTS) | ABHD5-PLIN5 conf 48 | HNF4 counter 66
O=C(Nc1nc(-c2cccnc2)cs1)c1ccccc1Cl	none
O=C(Cc1ccc(O)cc1)NC1CCCCCC1	none
Cc1nnc(N=c2ssnc2Cl)o1	ABHD5 PLIN5 PPI 47 | ABHD5-PLIN5 conf 98 | HNF4 counter 110
C=CC(=O)N1C/C(=C/c2ccc(F)cc2)C(=O)/C(=C\c2ccc(F)cc2)C1	Beta2AR agonist 47.5, ABHD5 PLIN5 PPI 99.7 (no result: GRK2 aptamer HTS) | ABHD5-PLIN5 conf 101.9 | HNF4 counter 105.5
CC(=O)NC1=CC(=C[N+](=O)[O-])C=C1O	none (no result: GRK2 aptamer HTS)
COc1ccc(NS(=O)(=O)c2ccc(N3CCOCC3)c(NC(=O)C(C)C)c2)cc1	none
COc1cc(/C=C(/C(=O)c2cccs2)c2nc3ccccc3[nH]2)ccc1O	ABHD5 PLIN5 PPI 35 | ABHD5-PLIN5 conf 76 | HNF4 counter 68
COc1ccc(Cl)cc1C(=O)NNC(=O)CCNS(=O)(=O)c1ccccc1	none
CN(C)CCCNC(=O)c1ccc(-c2nc(-c3ccc(Cl)cc3)cs2)cc1	ABHD5 PLIN5 PPI 27 | ABHD5-PLIN5 conf 22 | HNF4 counter inactive
C=C1C(=O)OC2C=C(CO)C3OC3C3OC3(C)CC(OC(=O)/C(=C/C)COC(C)=O)C12 (stereo not drawn)	ABHD5 PLIN5 PPI 52 (no result: GRK2 aptamer HTS) | ABHD5-PLIN5 conf 73 | HNF4 counter 82
Cc1c(C)c2ccc(OCC(=O)N(C)C3CCS(=O)(=O)C3)c(C)c2oc1=O (stereo not drawn)	none
NS(=O)(=O)c1ccc(CCNC(=O)c2cc(-c3ccco3)nc3ccccc23)cc1	ABHD5 PLIN5 PPI 25 | ABHD5-PLIN5 conf 22 | HNF4 counter 22
Nc1ccc2c(c1)C(=O)N(c1cccc3ccccc13)C2=O	none
COc1ccc(Cn2c(=O)sc3ccccc32)cc1	none
Cc1cc(Br)cn2c(Cc3cccc(Cl)c3)c(-c3ccco3)nc12	ABHD5 PLIN5 PPI 28 (no result: Beta2AR agonist, GRK2 aptamer HTS) | ABHD5-PLIN5 conf 28 | HNF4 counter 40
